In ChEMBL document CHEMBL1143895, “Core-modified porphyrins. Part 6: Effects of lipophilicity and core structures on physicochemical and biological properties in vitro” (Bioorg Med Chem, 2008):

What was measured:
R3230AC [1] = assay: Cytotoxicity in rat R3230AC cells irradiated with 10.8J/cm^2 of water filtered halogen light after 24 hrs by MTT assay; type: functional, cell-based; settings: light or radiation study
In short: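 R3230AC rodent mammary adenocarcinoma cells in α-MEM with 10% bovine growth serum, seeded 1.0–1.5×10^4 cells/well and grown 24 h at 37 °C, 5% CO2. Porphyrin in complete medium for 24 h, rinsed with saline, then irradiated 1 h in clear serum-free medium with water-filtered halogen light (400–850 nm, 3 mW/cm², 10.8 J/cm²). Given complete medium, 24 h dark, then MTT vs light-only controls. IC50 from Hill fit; ≥3 experiments in duplicate.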

R3230AC [2] = assay: Drug uptake in rat R3230AC assessed as intracellular accumulation per cell at 10 uM after 24 hrs; type: ADME, cell-based
In short: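 R3230AC cells seeded 2.0–3.0×10^4/well and grown 24 h. Porphyrin from a 2 mM DMSO stock, diluted in complete medium to 10 μM final, 24 h at 37 °C. Monolayer rinsed twice with 0.9% NaCl and lysed in DMSO. Porphyrin fluorescence read and converted through a DMSO standard curve to fmol/cell. Mean with SEM.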

[3] = Lipophilicity, log D at pH 7.4; type: physicochemical; settings: buffer
In short: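 Shake-flask method: porphyrin dissolved in equal volumes of n-octanol and pH 7.4 phosphate buffer, sonicated 30 min, left to settle 4 h. Each phase measured by UV-vis absorbance and reported as log D7.4.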

R3230AC [4] = assay: Cytotoxicity in rat R3230AC cells under dark condition upto 10 uM after 24 hrs by MTT assay; type: functional, cell-based
In short: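 Dark toxicity in R3230AC cells, seeded 1.0–1.5×10^4 cells/well and grown 24 h at 37 °C, 5% CO2. Porphyrin up to 10 μM in complete medium for 24 h, rinsed with saline. Cells held 1 h in the dark in clear serum-free medium, then 24 h in complete medium before MTT, read as percent of untreated dark controls.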

[5] = Singlet oxygen generation assessed as DPBF oxidation at 1 uM; type: functional
In short: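 DPBF consumption by singlet oxygen from the irradiated porphyrin, with stirring under 3 mW/cm² light. UV absorbance of DPBF read every 2 min up to 10 min, expressed as percent DPBF oxidized.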

Compound	Drug uptake (R3230AC [2]) [fmol]	logD [3]	IC50 (R3230AC [1]) [nM]	Activity (R3230AC [4])	Activity [5] [%]
CC(C)(C)c1ccc(-c2c3nc(c(-c4ccc(OCC(=O)O)cc4)c4ccc(s4)c(-c4ccccc4)c4nc(c(-c5ccccc5)c5ccc2s5)C=C4)C=C3)cc1	0.46	> 2	590	Not toxic	75
O=S(=O)([O-])c1ccc(-c2c3nc(c(-c4ccc(F)cc4)c4ccc(s4)c(-c4ccc(F)cc4)c4nc(c(-c5ccc(F)cc5)c5ccc2s5)C=C4)C=C3)cc1.[Na+]	0.3	0.8	770	Not toxic	64
O=C(O)COc1ccc(-c2c3nc(c(-c4ccc(F)cc4)c4ccc(s4)c(-c4ccc(F)cc4)c4nc(c(-c5ccc(F)cc5)c5ccc2s5)C=C4)C=C3)cc1	0.33	1.8	380	Not toxic	75
O=C(O)COc1c(OCC(=O)O)c2cc3nc(c(-c4ccccc4)c4ccc([nH]4)c(-c4ccccc4)c4nc(cc1s2)C=C4)C=C3 [THIAPORPHYRIN]	0.16	0.8	2280	Not toxic	48
O[C@@H]1c2nc(c(-c3ccccc3)c3ccc(s3)c(-c3ccccc3)c3nc(c(-c4ccccc4)c4ccc(s4)c2-c2ccccc2)C=C3)[C@@H]1O	4.5	> 2	180	Not toxic	78

Continued, in another order:

Drug uptake (R3230AC [2]) [fmol]	logD [3]	Compound	IC50 (R3230AC [1]) [nM]	Activity (R3230AC [4])	Activity [5] [%]
0.11	-0.5	O=C(O)COc1ccc(-c2c3nc(c(-c4ccccc4)c4ccc(s4)c(-c4ccccc4)c4nc(c(-c5ccc(OCC(=O)O)cc5)c5ccc2s5)[C@H](O)[C@@H]4O)C=C3)cc1	2570	Not toxic	62
0.31	1.6	O=C(O)COc1ccc(-c2c3nc(c(-c4ccccc4)c4ccc(s4)c(-c4ccccc4)c4nc(c(-c5ccccc5)c5ccc2s5)C=C4)C=C3)cc1	260	Not toxic	78
0.59	0.1	O=C(O)COc1ccc(-c2c3nc(c(-c4ccccc4)c4ccc(s4)c(-c4ccccc4)c4nc(c(-c5ccc(OCC(=O)O)cc5)c5ccc2s5)C=C4)C=C3)cc1	130	Not toxic	68
